We go through nine molecules from ChEMBL document CHEMBL1126783, “Design of potent, cyclic peptide bradykinin receptor antagonists from conformationally constrained linear peptides” (J Med Chem, 1993).

Where a SMILES comes first, the peptide text is derived from it. Bridges are numbered along the chain shown (N, C = ends). [ ]: non-standard residue; d: D form. Oic = O=C(O)[C@@H]1C[C@@H]2CCCC[C@@H]2N1; Hyp = O=C(O)[C@@H]1C[C@@H](O)CN1; dTic = O=C(O)[C@H]1Cc2ccccc2CN1

Assay [1] concerns the target T1, B2 bradykinin receptor (Cavia porcellus, UniProt O70526).
T1 sequence (O70526 whole entry): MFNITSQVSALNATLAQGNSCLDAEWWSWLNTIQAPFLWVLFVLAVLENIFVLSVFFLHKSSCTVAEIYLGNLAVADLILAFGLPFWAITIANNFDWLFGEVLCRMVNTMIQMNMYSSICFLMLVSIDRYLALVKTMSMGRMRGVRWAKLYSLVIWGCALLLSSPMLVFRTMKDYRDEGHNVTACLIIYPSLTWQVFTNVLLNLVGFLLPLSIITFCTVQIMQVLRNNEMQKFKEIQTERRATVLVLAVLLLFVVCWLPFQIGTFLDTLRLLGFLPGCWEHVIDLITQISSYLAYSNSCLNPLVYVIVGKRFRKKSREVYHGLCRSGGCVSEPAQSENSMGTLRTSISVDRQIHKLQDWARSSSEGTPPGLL
The assay can be described thus: Antagonism against bradykinin receptor B2 in guinea pig ileal tissue. In kind it is functional. To be noted: read-out: pA2 (converted). The essentials: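 Functional antagonism recorded as pA2 in isolated guinea pig ileal tissue, a preparation that expresses only B2 receptors. The procedure follows conventional, previously reported methods.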

Assay [2] concerns the target T1, B2 bradykinin receptor. In words: Binding affinity against [3H]bradykinin binding to bradykinin receptor B2 in guinea pig ileal membrane. The assay is classed as cell membranes. In a few lines:
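Competition binding against [³H]bradykinin on guinea pig ileal membrane preparations, with affinity given as Ki following a previously described method. The ileum expresses only B2 receptors.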

The Ki is the equilibrium dissociation constant of an inhibitor or competing ligand from its target. A lower Ki goes with higher affinity.

Regarding `C[C@@](Cc1ccccc1)(NC(=O)CNC(=O)[C@@H]1C[C@H](O)CN1C(=O)[C@@H]1CCCN1C(=O)[C@H](CCCN=C(N)N)NC(=O)[C@H](N)CCCN=C(N)N)C(=O)N[C@@H](CO)C(=O)N1Cc2ccccc2C[C@@H]1C(=O)N1C2CCCCC2C[C@H]1C(=O)N[C@@H](CCCN=C(N)N)C(=O)O` (some centres not stated), the Kb at B2 bradykinin receptor [1] was 12.6 nM. Moreover, on B2 bradykinin receptor [2], the Ki is 0.54 nM.
As to `NC(N)=NCCC[C@@H](N)C(=O)N[C@@H](CCCN=C(N)N)C(=O)N[C@H]1CSSC[C@@H](C(=O)N2Cc3ccccc3C[C@@H]2C(=O)N2[C@H](C(=O)N[C@@H](CCCN=C(N)N)C(=O)O)C[C@@H]3CCCC[C@@H]32)NC(=O)[C@H](Cc2ccccc2)NC(=O)CNC(=O)[C@@H]2CCCN2C1=O` (H-[dR]RCPGFC[dTic][Oic]R-OH; disulfide 3-7), the Kb at B2 bradykinin receptor [1] was 501 nM.
On to `CN(CC(=O)N(C)[C@@H](Cc1ccccc1)C(=O)N[C@@H](CO)C(=O)N1Cc2ccccc2C[C@@H]1C(=O)N1C2CCCCC2C[C@H]1C(=O)N[C@@H](CCCN=C(N)N)C(=O)O)C(=O)[C@@H]1C[C@H](O)CN1C(=O)[C@@H]1CCCN1C(=O)[C@H](CCCN=C(N)N)NC(=O)[C@H](N)CCCN=C(N)N` (some centres not stated), for which the Ki on B2 bradykinin receptor [2] came to 1690 nM.
Regarding `CN(C(=O)CNC(=O)[C@@H]1C[C@H](O)CN1C(=O)[C@@H]1CCCN1C(=O)[C@H](CCCN=C(N)N)NC(=O)[C@H](N)CCCN=C(N)N)[C@@H](Cc1ccccc1)C(=O)N[C@@H](CO)C(=O)N1Cc2ccccc2C[C@@H]1C(=O)N1C2CCCCC2C[C@H]1C(=O)N[C@@H](CCCN=C(N)N)C(=O)O` (some centres not stated), the Kb on B2 bradykinin receptor [1] was 2510 nM. The molecule further registered a Ki on B2 bradykinin receptor [2] of 26.5 nM.
On to `N=C(N)NCCC[C@@H](N)C(=O)N[C@@H](CCCNC(=N)N)C(=O)N[C@H]1CSSC[C@@H](C(=O)N[C@@H](CO)C(=O)N2Cc3ccccc3C[C@@H]2C(=O)N2[C@H](C(=O)N[C@@H](CCCNC(=N)N)C(=O)O)C[C@@H]3CCCC[C@@H]32)NC(=O)CNC(=O)[C@@H]2CCCN2C1=O` (H-[dR]RCPGCS[dTic][Oic]R-OH; disulfide 3-6), for which the Kb at B2 bradykinin receptor [1] was 240 nM.
`CN(CC(=O)N[C@@H](Cc1ccccc1)C(=O)N[C@@H](CO)C(=O)N1Cc2ccccc2C[C@@H]1C(=O)N1C2CCCCC2C[C@H]1C(=O)N[C@@H](CCCN=C(N)N)C(=O)O)C(=O)[C@@H]1C[C@H](O)CN1C(=O)[C@@H]1CCCN1C(=O)[C@H](CCCN=C(N)N)NC(=O)[C@H](N)CCCN=C(N)N` (some centres not stated) yielded a Ki at B2 bradykinin receptor [2] of 30.8 nM.
Turning to `CC(NC(=O)[C@@H]1C[C@H](O)CN1C(=O)[C@@H]1CCCN1C(=O)[C@H](CCCN=C(N)N)NC(=O)[C@H](N)CCCN=C(N)N)C(=O)N[C@@](C)(Cc1ccccc1)C(=O)N[C@@H](CO)C(=O)N1Cc2ccccc2C[C@@H]1C(=O)N1C2CCCCC2C[C@H]1C(=O)N[C@@H](CCCN=C(N)N)C(=O)O` (some centres not stated), the affinity on B2 bradykinin receptor [2], expressed as Ki, was 3030 nM.
For the molecule `NC(N)=NCCC[C@@H](N)C(=O)N[C@@H](CCCN=C(N)N)C(=O)N1CCC[C@H]1C(=O)N1C[C@H](O)C[C@H]1C(=O)NCC(=O)N[C@@H](Cc1ccccc1)C(=O)N[C@@H](CO)C(=O)N1Cc2ccccc2C[C@@H]1C(=O)N1[C@H](C(=O)N[C@@H](CCCN=C(N)N)C(=O)O)C[C@@H]2CCCC[C@@H]21` (H-[dR]RP[Hyp]GFS[dTic][Oic]R-OH), the Kb at B2 bradykinin receptor [1] is 1.51 nM. The molecule further displayed a Ki on B2 bradykinin receptor [2] of 0.08 nM.
For the molecule `CC(NC(=O)[C@@H]1C[C@H](O)CN1C(=O)[C@@H]1CCCN1C(=O)[C@H](CCCN=C(N)N)NC(=O)[C@H](N)CCCN=C(N)N)C(=O)N[C@@H](Cc1ccccc1)C(=O)N[C@@H](CO)C(=O)N1Cc2ccccc2C[C@@H]1C(=O)N1C2CCCCC2C[C@H]1C(=O)N[C@@H](CCCN=C(N)N)C(=O)O` (some centres not stated), the affinity on B2 bradykinin receptor [2], expressed as Ki, was 82.3 nM.
